Here are results for 61 compounds from ChEMBL document CHEMBL1146618, “Discovery of 2-amino-heteroaryl-benzothiazole-6-anilides as potent p56(lck) inhibitors” (Bioorg Med Chem Lett, 2003).

The IC50 is the concentration that inhibits the measured activity by half. Usually Ki stands for the equilibrium dissociation constant of an inhibitor or competing ligand from its target. High values mean lower affinity, low ones higher affinity.

Where only a bound is given, the exact number is not on record here.

Experiment [1] concerns the target T1, Tyrosine-protein kinase Lck (Homo sapiens, UniProt P06239). Description: Inhibition of human p56 Lck tyrosine kinase.
For experiment [2], the target named is Tyrosine-protein kinase Fyn (Homo sapiens, UniProt P06241). In words: Inhibition of Fyn protein kinase. The method in brief:
(§1)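 Continuous coupled assay (pyruvate kinase/lactate dehydrogenase with PEP and NADH), run under the same conditions as the GST-Lck assay. Inhibitor was added in DMSO and the reaction started with ATP. Fluorescence was followed and rates were fitted by nonlinear least squares to derive Ki.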

The target of experiment [3] is Proto-oncogene tyrosine-protein kinase Src (Homo sapiens, UniProt P12931). In words: Inhibition of Src protein tyrosine kinase. The method in brief:
as §1

Experiment [4] can be described thus: Inhibition of anti-CD3, anti-CD28 induced PBL T-cell proliferation. It counts as functional. Conditions: Homo sapiens.
The target of experiment [5] is T1, Tyrosine-protein kinase Lck. Description: Inhibition of p56 Lck tyrosine kinase.

Tyrosine-protein kinase Fyn, sequence (P06241 whole entry): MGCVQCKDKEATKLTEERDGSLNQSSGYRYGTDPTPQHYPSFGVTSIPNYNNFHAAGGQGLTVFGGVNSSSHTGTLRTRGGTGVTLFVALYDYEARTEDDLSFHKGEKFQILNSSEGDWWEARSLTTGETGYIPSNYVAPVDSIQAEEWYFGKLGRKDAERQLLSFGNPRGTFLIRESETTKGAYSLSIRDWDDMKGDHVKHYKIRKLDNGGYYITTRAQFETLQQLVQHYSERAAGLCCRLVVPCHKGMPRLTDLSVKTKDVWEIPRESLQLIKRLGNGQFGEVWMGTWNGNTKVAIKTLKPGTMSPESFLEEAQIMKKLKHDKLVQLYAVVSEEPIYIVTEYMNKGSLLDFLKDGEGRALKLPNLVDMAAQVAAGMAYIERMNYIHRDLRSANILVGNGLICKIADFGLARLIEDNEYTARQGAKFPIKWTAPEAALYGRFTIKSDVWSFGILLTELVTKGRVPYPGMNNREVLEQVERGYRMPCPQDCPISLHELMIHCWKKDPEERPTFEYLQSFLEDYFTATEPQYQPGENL
Proto-oncogene tyrosine-protein kinase Src, sequence (P12931 2-536 limits assumed): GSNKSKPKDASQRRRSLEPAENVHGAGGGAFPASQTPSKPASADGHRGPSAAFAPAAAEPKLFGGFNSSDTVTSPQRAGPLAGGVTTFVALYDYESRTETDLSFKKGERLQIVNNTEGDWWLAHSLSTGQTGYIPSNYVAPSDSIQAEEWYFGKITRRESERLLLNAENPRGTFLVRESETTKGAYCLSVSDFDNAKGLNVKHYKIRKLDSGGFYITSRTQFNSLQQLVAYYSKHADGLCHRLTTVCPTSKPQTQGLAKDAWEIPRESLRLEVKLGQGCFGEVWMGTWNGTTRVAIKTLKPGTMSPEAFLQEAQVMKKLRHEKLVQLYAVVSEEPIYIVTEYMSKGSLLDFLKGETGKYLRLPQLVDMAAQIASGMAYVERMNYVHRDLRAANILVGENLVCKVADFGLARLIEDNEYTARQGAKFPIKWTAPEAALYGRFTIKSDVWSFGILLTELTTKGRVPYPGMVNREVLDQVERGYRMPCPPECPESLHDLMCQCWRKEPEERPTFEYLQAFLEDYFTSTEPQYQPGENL
T1 sequence (P06239 whole entry): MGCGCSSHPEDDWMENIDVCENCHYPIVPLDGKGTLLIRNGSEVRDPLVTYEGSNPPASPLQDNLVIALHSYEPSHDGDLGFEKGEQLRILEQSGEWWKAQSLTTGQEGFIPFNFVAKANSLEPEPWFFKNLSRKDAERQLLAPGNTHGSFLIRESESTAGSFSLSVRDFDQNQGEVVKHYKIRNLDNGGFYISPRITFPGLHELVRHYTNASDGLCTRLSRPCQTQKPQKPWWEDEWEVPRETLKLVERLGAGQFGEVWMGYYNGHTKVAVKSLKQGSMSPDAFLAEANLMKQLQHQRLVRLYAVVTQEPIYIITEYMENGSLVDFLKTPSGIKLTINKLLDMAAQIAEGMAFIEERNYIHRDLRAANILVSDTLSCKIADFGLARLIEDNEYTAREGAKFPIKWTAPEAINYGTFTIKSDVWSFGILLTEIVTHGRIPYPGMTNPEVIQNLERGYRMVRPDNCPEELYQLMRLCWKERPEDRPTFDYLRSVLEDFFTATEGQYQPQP

In turn, `Cc1cc(C)c(NC(=O)c2ccc3nc(Nc4ncc[nH]4)sc3c2)c(C)c1` gave an IC50 in experiment [1] above 3.1 µM.

For `Cc1cccc(Cl)c1NC(=O)c1ccc2nc(Nc3cccc(NCCO)n3)sc2c1`, the results for the Ki in experiment [2], in experiment [3] and in experiment [5] were 0.0024 µM, 0.013 µM and 0.0009 µM, respectively. Further, the figures for the half-inhibitory concentration (IC50) in experiment [4] and in experiment [1] were 0.475 µM and 0.0005 µM, respectively.

Compound `CCc1cc(Nc2nc3ccc(C(=O)Nc4c(C)cccc4Cl)cc3s2)ncn1` gave an IC50 in experiment [1] of 0.005 µM.

On to `Cc1cccc(Cl)c1NC(=O)c1ccc2nc(Nc3cccc(N)n3)sc2c1`, for which, in experiment [1], the concentration for half-maximal inhibition (IC50) was found to be 0.002 µM.

In experiment [1], `Cc1cccc(Nc2nc3ccc(C(=O)Nc4c(C)cccc4Cl)cc3s2)n1` yielded an IC50 of 0.009 µM.

Compound `Cc1cccc(Cl)c1NC(=O)c1ccc2nc(Nc3ccn[nH]3)sc2c1` showed a half-inhibitory concentration (IC50) in experiment [1] of 1.59 µM.

As for `Cc1cccc(Cl)c1NC(=O)c1ccc2nc(Nc3cnccn3)sc2c1`, the half-maximal inhibitory concentration (IC50) in experiment [1] was determined as 0.015 µM.

In experiment [1], `Cc1cc(C)c(NC(=O)c2ccc3nc(Nc4ccncn4)sc3c2)c(C)c1` had an IC50 of 0.403 µM.

As for `Cc1cc(C)c(NC(=O)c2ccc3nc(Nc4ccccn4)sc3c2)c(C)c1`, the half-maximal inhibitory concentration (IC50) in experiment [1] came to 0.138 µM.

In experiment [1], `Cc1cc(C)c(NC(=O)c2ccc3nc(Nc4cccc(C)n4)sc3c2)c(C)c1` registered a half-inhibitory concentration (IC50) of 0.18 µM.

`Cc1cccc(Cl)c1NC(=O)c1ccc2nc(NN3C=CC=CN3)sc2c1` showed an IC50 in experiment [1] of 0.041 µM.

`Cc1cccc(Cl)c1NC(=O)c1ccc2nc(Nc3cc(CN4CCOCC4)ccn3)sc2c1` displayed an IC50 in experiment [1] of 0.001 µM.

With `CNCc1cc(Nc2nc3ccc(C(=O)Nc4c(C)cccc4Cl)cc3s2)nc(C)n1`, inhibition in experiment [1] was half-maximal at 0.007 µM (IC50).

Compound `Cc1cc(C)c(NC(=O)c2ccc3nc(NCC4CC4)sc3c2)c(C)c1` showed a half-inhibitory concentration (IC50) in experiment [1] above 3.1 µM.

Turning to `Cc1cc(C)c(NC(=O)c2ccc3nc(Nc4ccccc4)sc3c2)c(C)c1`, 1.74 µM corresponded to half-maximal inhibition in experiment [1] (IC50).

As to `Cc1cccc(Cl)c1NC(=O)c1ccc2nc(Nc3cc(Cl)ncn3)sc2c1`, in experiment [1], the midpoint of inhibition, the IC50, lay at 0.02 µM.

Regarding `Cc1cccc(Cl)c1NC(=O)c1ccc2nc(Nc3ccncn3)sc2c1`, half-maximal inhibition in experiment [1] (IC50) was put at 0.027 µM.

With `Cc1cc(C)c(NC(=O)c2ccc3nc(Nc4cc(C)nc(C)n4)sc3c2)c(C)c1`, the IC50 in experiment [1] stood at 0.053 µM.

In turn, `Cc1cc(C)c(NC(=O)c2ccc3nc(Nc4cnc[nH]4)sc3c2)c(C)c1` yielded an IC50 in experiment [1] above 3.1 µM.

Consider `Cc1cc(Nc2nc3ccc(C(=O)Nc4c(C)cccc4Cl)cc3s2)nc(CN2CCOCC2)n1`, for which, in experiment [1], half-maximal inhibition (IC50) required 0.01 µM.

In turn, `Cc1cccc(Cl)c1NC(=O)c1ccc2nc(Nc3ccnc(NCCO)n3)sc2c1` showed a concentration for half-maximal inhibition (IC50) in experiment [1] of 0.003 µM.

As to `Cc1cc(Nc2nc3ccc(C(=O)Nc4c(C)cccc4Cl)cc3s2)nc(NCC2CCCO2)n1` (stereo not given), the Ki amounted to 0.0011 µM in experiment [2], 0.0032 µM in experiment [3] and 0.00054 µM in experiment [5]. The IC50 in experiment [4] came out at 0.262 µM; in experiment [1], 0.001 µM.

Turning to `Cc1cccc(Cl)c1NC(=O)c1ccc2nc(Nc3ncc[nH]3)sc2c1`, the IC50 in experiment [1] was above 3.1 µM.

`Cc1cccc(Cl)c1NC(=O)c1ccc2nc(NC(=O)NC(C)(C)C)sc2c1`: the Ki turned out to be 0.1 µM in experiment [2], 0.333 µM in experiment [3] and 0.0055 µM in experiment [5]. The compound also displayed a half-inhibitory concentration (IC50) in experiment [4] of 1.1 µM.

`Cc1cc(Nc2nc3ccc(C(=O)Nc4c(C)cccc4Cl)cc3s2)nc(C)n1` showed an IC50 in experiment [1] of 0.02 µM.

In turn, `Cc1nc(CN2CCOCC2)cc(Nc2nc3ccc(C(=O)Nc4c(C)cccc4Cl)cc3s2)n1` yielded an IC50 in experiment [1] of 0.006 µM.

`Cc1cnc(Nc2nc3ccc(C(=O)Nc4c(C)cc(C)cc4C)cc3s2)c(C)c1` returned an IC50 in experiment [1] of 0.017 µM.

`Cc1cccc(Cl)c1NC(=O)c1ccc2nc(Nc3ccccn3)sc2c1` had an IC50 in experiment [1] of 0.084 µM.

With `CCc1ccnc(Nc2nc3ccc(C(=O)Nc4c(C)cccc4Cl)cc3s2)c1`, the midpoint of inhibition in experiment [1], the IC50, lay at 0.005 µM.

Compound `CNc1nccc(Nc2nc3ccc(C(=O)Nc4c(C)cccc4Cl)cc3s2)n1` had an IC50 in experiment [1] of 0.02 µM.

`Cc1cc(C)nc(Nc2nc3ccc(C(=O)Nc4c(C)cccc4Cl)cc3s2)c1` returned an IC50 in experiment [1] of 0.008 µM.

Compound `Cc1ccnc(Nc2nc3ccc(C(=O)Nc4c(C)cc(C)cc4C)cc3s2)c1` returned an IC50 in experiment [1] of 0.032 µM.

On to `Cc1ccc(Nc2nc3ccc(C(=O)Nc4c(C)cccc4Cl)cc3s2)nc1`, for which the IC50 in experiment [1] was 0.035 µM.

For `CC(=O)NCCNc1cccc(Nc2nc3ccc(C(=O)Nc4c(C)cccc4Cl)cc3s2)n1`, it took 0.002 µM to reach half-maximal inhibition in experiment [1] (IC50).

The compound `Cc1cc(C)c(NC(=O)c2ccc3nc(Nc4nccnn4)sc3c2)c(C)c1` registered an IC50 in experiment [1] of 1.89 µM.

In turn, `COc1cc(Nc2nc3ccc(C(=O)Nc4c(C)cccc4Cl)cc3s2)ncn1` registered an IC50 in experiment [1] of 0.013 µM.

Take `Cc1cccc(Cl)c1NC(=O)c1ccc2nc(Nc3cccc(CN4CCOCC4)n3)sc2c1`: the IC50 in experiment [1] came to 0.013 µM.

As to `Cc1cccc(Cl)c1NC(=O)c1ccc2nc(Nc3ccnc(Cl)n3)sc2c1`, in experiment [1], the half-inhibitory concentration (IC50) stood at 0.031 µM.

`CCc1cc(Nc2nc3ccc(C(=O)Nc4c(C)cc(C)cc4C)cc3s2)ncn1` had an IC50 in experiment [1] of 0.077 µM.

In experiment [1], `CNN1CCN(Cc2ccnc(Nc3nc4ccc(C(=O)Nc5c(C)cccc5Cl)cc4s3)c2)CC1` returned a half-inhibitory concentration (IC50) of 0.001 µM.

In experiment [1], `Cc1ccnc(Nc2nc3ccc(C(=O)Nc4c(C)cccc4Cl)cc3s2)c1` gave an IC50 of 0.02 µM.

With `Cc1cc(Nc2nc3ccc(C(=O)Nc4c(C)cccc4Cl)cc3s2)nc(NCC(C)(C)O)n1`, in experiment [1], 0.006 µM corresponded to half-maximal inhibition (IC50).

Compound `Cc1ccc(Nc2nc3ccc(C(=O)Nc4c(C)cc(C)cc4C)cc3s2)nc1` displayed a 50% inhibitory concentration (IC50) in experiment [1] of 0.072 µM.

The compound `Cc1cc(C)c(NC(=O)c2ccc3nc(Nc4ncccc4C)sc3c2)c(C)c1` had an IC50 in experiment [1] above 3.1 µM.

`Cc1cc(C)c(NC(=O)c2ccc3nc(Nc4nc[nH]n4)sc3c2)c(C)c1` came in with an IC50 in experiment [1] above 3.1 µM.

In turn, `Cc1cccc(Cl)c1NC(=O)c1ccc2nc(Nc3cccc(CN(C)C)n3)sc2c1` came in with a half-maximal inhibitory concentration (IC50) in experiment [1] of 0.01 µM.

In experiment [1], `Cc1cccc(Cl)c1NC(=O)c1ccc2nc(Nc3cccc(NCC(C)(C)N)n3)sc2c1` came in with an IC50 of 0.006 µM.

Turning to `Cc1cc(C)c(NC(=O)c2ccc3nc(Nc4ccncc4)sc3c2)c(C)c1`, the half-maximal inhibitory concentration (IC50) in experiment [1] is above 3.1 µM.

As to `Cc1cc(C)c(NC(=O)c2ccc3nc(Nc4ncccn4)sc3c2)c(C)c1`, the half-inhibitory concentration (IC50) in experiment [1] is above 3.1 µM.

`Cc1cccc(Cl)c1NC(=O)c1ccc2nc(Nc3ccccc3)sc2c1` gave a half-maximal inhibitory concentration (IC50) in experiment [1] of 0.327 µM.

Turning to `Cc1cc(C)c(NC(=O)c2ccc3nc(Nc4cccnc4)sc3c2)c(C)c1`, in experiment [1], the concentration for half-maximal inhibition (IC50) is above 3.1 µM.

`Cc1cccc(Cl)c1NC(=O)c1ccc2nc(Nc3cc(CN(C)C)ccn3)sc2c1`: half-maximal inhibition in experiment [1] (IC50) was put at 0.009 µM.

As to `Cc1cccc(Cl)c1NC(=O)c1ccc2nc(Nc3cc(N)ccn3)sc2c1`, the IC50 in experiment [1] was 0.403 µM.

As to `Cc1cc(C)c(NC(=O)c2ccc3nc(Nc4nccs4)sc3c2)c(C)c1`, the half-maximal inhibitory concentration (IC50) in experiment [1] is above 3.1 µM.

Consider `Cc1cc(Nc2nc3ccc(C(=O)Nc4c(C)cccc4Cl)cc3s2)nc(NCCO)n1`, for which the inhibition constant Ki stood at 0.004 µM in experiment [2] and 0.01 µM in experiment [3]. Moreover, the figures for the IC50 in experiment [4], in experiment [1] and in experiment [5] were 0.329 µM, 0.002 µM and 0.0011 µM, respectively.

Take `Cc1cc(Nc2nc3ccc(C(=O)Nc4c(C)cccc4Cl)cc3s2)ncn1`: in experiment [1], inhibition was half-maximal at 0.021 µM (IC50).

As for `CC(=O)NCCNc1cc(Nc2nc3ccc(C(=O)Nc4c(C)cccc4Cl)cc3s2)ncn1`, in experiment [1], the midpoint of inhibition, the IC50, lay at 0.006 µM.

In turn, `Cc1cccc(Cl)c1NC(=O)c1ccc2nc(Nc3cc(NCCO)ncn3)sc2c1` showed an IC50 in experiment [1] of 0.008 µM.

On to `Cc1cccc(Cl)c1NC(=O)c1ccc2nc(Nc3cc(N)ncn3)sc2c1`, for which half-maximal inhibition in experiment [1] (IC50) required 0.008 µM.

Compound `Cc1cc(C)c(NC(=O)c2ccc3nc(Nc4cnccn4)sc3c2)c(C)c1` had an IC50 in experiment [1] of 0.235 µM.

Regarding `CNc1cc(Nc2nc3ccc(C(=O)Nc4c(C)cccc4Cl)cc3s2)ncn1`, the inhibition constant (Ki) in experiment [2] amounted to 0.0088 µM; in experiment [3], 0.017 µM; in experiment [5] it was 0.0066 µM. In addition, the IC50 in experiment [4] came to 0.69 µM; in experiment [1], 0.002 µM.
